Source: ChEMBL document CHEMBL4732076, “Design, synthesis and bioevaluation of inhibitors targeting HSP90-CDC37 protein-protein interaction based on a hydrophobic core” (Eur J Med Chem, 2021)
Active and inactive are the calls of the source. The rule behind the calls is not given here.

How the values were obtained:
[1] = target: T1, Heat shock protein HSP90 (Homo sapiens, UniProt P07900+P08238); test: Binding affinity to recombinant human N-terminal truncated HSP90 (9 to 236 residues) expressed in Escherichia coli BL21 (DE3) assessed as off rate constant by biolayer interferometry assay
[2] = target: T1, Heat shock protein HSP90; test: Binding affinity to recombinant human N-terminal truncated HSP90 (9 to 236 residues) expressed in Escherichia coli BL21 (DE3) assessed as on rate constant by biolayer interferometry assay
[3] = test system: HCT-116; test: Antiproliferative activity against human HCT-116 cells assessed as reduction in cell viability incubated for 72 hrs by MTT assay; type: functional, cell-based
Procedure, shortened: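 HCT116 cells in RPMI 1640 with 10% FBS, 37 °C, 5% CO2. Seeded at 3000–5000 cells/well and left 24 h, then exposed to serial compound dilutions for 72 h. Proliferation read by MTT kit using the standard protocol.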

[4] = target: T1, Heat shock protein HSP90; test: Binding affinity to recombinant human N-terminal truncated HSP90 (9 to 236 residues) expressed in Escherichia coli BL21 (DE3) assessed as dissociation rate constant by biolayer interferometry assay
[5] = test system: HCT-116; test: Antitumor activity against human HCT-116 cells xenografted in BALB/c mouse assessed as reduction in tumor at 10 to 20 mg/kg, po administered for 37 days and measured on day 37 by H and E staining based immunohistochemistry analysis; type: functional, organism-based; settings: dose 10-20 mg/kg, time 37.0 day
[6] = test system: HCT-116; test: Inhibition of HSP90/CDC37 interaction in human HCT-116 cells assessed as upregulation of p21/p27 at 1 to 10 uM incubated for 12 hrs by Western blot analysis; settings: dose 1-10 µM
[7] = test system: HCT-116; test: Inhibition of HSP90/CDC37 interaction in human HCT-116 cells assessed as downregulation of CDK4 incubated for 12 hrs by Western blot analysis; type: cell-based; settings: dose 1-10 µM
Procedure, shortened: (§1)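 HCT116 cells treated with 0, 1, 5 and 10 μM compound for 12 h. Whole-cell levels of HSP90, HSP70, CDC37, CDK4, CDK6, cyclin D1, p21 and p27 measured by Western blot, with β-actin as loading control. Three independent experiments.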

[8] = test system: HCT-116; test: Induction of cell cycle arrest in human HCT-116 cells assessed as increase in accumulation at G0/G1 phase at 1 to 10 uM incubated for 24 hrs by propidium iodide staining based flow cytometric analysis; type: functional; settings: dose 1-10 µM
Procedure, shortened: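 HCT116 cells exposed to 0, 1, 5 and 10 μM compound for 24 h. Fixed in 75% ethanol overnight at 4 °C, treated with RNase I (50 μg/mL) in PBS for 30 min at 37 °C, then stained with propidium iodide (50 μg/mL) for 15 min. Cell-cycle phases measured by flow cytometry.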

[9] = test system: HCT-116; test: Inhibition of HSP90/CDC37 interaction in human HCT-116 cells assessed as downregulation of Cyclin D1 at 1 to 10 uM incubated for 12 hrs by Western blot analysis; settings: dose 1-10 µM
[10] = target: T1, Heat shock protein HSP90; test: Binding affinity to HSP90 in human HCT-116 cells assessed as increase in thermal stability at 5 uM incubated for 12 hrs at 35 to 65 degC by […]; type: cell-based
Procedure, shortened: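 HCT116 cells at ~90% confluence treated with 5 μM compound or DMSO for 12 h, then washed and resuspended in PBS. Aliquots heated 3 min across 35–65 °C, freeze-thawed three times in liquid nitrogen and centrifuged. Soluble HSP90 and CDC37 detected by Western blot. Three independent experiments.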

[11] = test system: HCT-116; test: Inhibition of HSP90/CDC37 interaction in human HCT-116 cells for 12 hrs by immunoprecipitation based Western blot analysis; type: cell-based; settings: dose 1-10 µM
Procedure, shortened: (§2)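 HCT116 cells at ~90% confluence given compound (0, 1, 5, 10 μM) or DMSO for 12 h. Lysed 1 h on ice in RIPA buffer (50 mM Tris, 150 mM NaCl, 1% NP-40, protease inhibitors, pH 7.4), then spun 15 min at 4 °C. HSP90 immunoprecipitated with protein A/G magnetic beads over 3 h. Beads washed five times; blots probed for HSP90, CDC37 and CDK4.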

[12] = test system: Mus musculus; test: In vivo inhibition of HSP90/[…] interaction in BALB/c mouse xenografted with human HCT-116 cells assessed as reduction in CDK4 level administered orally for 37 days and measured on day 37 by […] immunohistochemistry analysis; type: functional, organism-based; settings: dose 10-20 mg/kg, time 37.0 day
[13] = test system: HCT-116; test: Inhibition of HSP90/CDC37 interaction in human HCT-116 cells assessed as reduction in CDK4 expression at 1 to 10 uM incubated for 12 hrs by immunoprecipitation based Western blot analysis; type: cell-based; settings: dose 1-10 µM; procedure, shortened: as §2
[14] = Toxicity in BALB/c mouse xenografted with human HCT-116 cells assessed as effect on body weight at 10 to 20 mg/kg, po administered and observed for 37 days; type: organism-based; settings: in vivo, 888 h, dose 10-20 mg/kg, time 37 day
Procedure, shortened: (§3)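 HCT116 cells (1×10^7) mixed 3:1 with Matrigel and injected into the flank of 6-week-old BALB/c nude mice, randomized into groups. Dosing started at mean tumor volume 125 mm³: daily oral doses of 10 or 20 mg/kg in 0.9% saline with 5% DMSO, for 37 days. Tumor volume measured daily by calipers as length×width²/2; body weight recorded every 1–4 days. n = 6, mean ± SD.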

[15] = test system: HCT-116; test: Inhibition of HSP90/CDC37 interaction in human HCT-116 cells assessed as downregulation of HSP70 at 1 to 10 uM incubated for 12 hrs by Western blot analysis; settings: dose 1-10 µM
[16] = test system: HCT-116; test: Inhibition of HSP90/CDC37 interaction in human HCT-116 cells assessed as downregulation of CDK6 incubated for 12 hrs by Western blot analysis; type: cell-based; settings: dose 1-10 µM; procedure, shortened: as §1
[17] = test system: HCT-116; test: Antitumor activity against human HCT-116 cells xenografted in BALB/c mouse assessed as reduction in tumor volume administered orally for 37 days and measured on day 37; type: functional; settings: dose 10-20 mg/kg, time 37.0 day; procedure, shortened: as §3
[18] = Toxicity in BALB/c mouse xenografted with human HCT-116 cells assessed as effect on body weight at 20 mg/kg, po administered and observed for 37 days; type: organism-based; settings: in vivo, 888 h, time 37 day; procedure, shortened: as §3
[19] = test system: HCT-116; test: Antitumor activity against human HCT-116 cells xenografted in BALB/c mouse assessed as reduction in tumor volume at 20 mg/kg, po administered for 37 days and measured on day 37; type: functional, organism-based; settings: time 37.0 day; procedure, shortened: as §3
[20] = test system: Mus musculus; test: In vivo inhibition of HSP90/[…] interaction in BALB/c mouse xenografted with human HCT-116 cells assessed as reduction in CDK4 level at 20 mg/kg, po administered for 37 days and measured on day 37 by […] immunohistochemistry analysis; type: functional, organism-based; settings: time 37.0 day
[21] = target: T1, Heat shock protein HSP90; test: Inhibition of HSP90 (unknown origin) at 100 uM measured after 1.5 hrs in presence of ATP by spectrophotometry relative to control; type: protein assay
[22] = Homo sapiens, HCT-116, 72 h, read-out: IC50

Row | K [1] | K [2] | IC50 [3, 22] [µM] | Kd [4] | SMILES | further results
1 | inactive | inactive | > 20 | – | O=S(=O)(Nc1ccc(Nc2ccnc(N3CCNCC3)n2)cc1)c1cccs1 | –
2 | inactive | inactive | > 20 | – | CC(C)c1cc(C(C)C)c(S(=O)(=O)Nc2ccc(Nc3ccnc(N4CCNCC4)n3)cc2)c(C(C)C)c1 | –
3 | 0.337 s⁻¹ | 3.54 10^4/Ms | 13.4 | 9.52 µM | Cl.O=S(=O)(Nc1ccc(Nc2ccnc(N3CCNCC3)n2)cc1)c1ccc2c(c1)CCC2 | –
4 | inactive | inactive | – | – | Cl.Cn1cnc(S(=O)(=O)Nc2ccc(Nc3ccnc(N4CCNCC4)n3)cc2)c1 | IC50 ([3]; hct-116): Not Active
5 | – | – | 16.7 | > 100 µM | CCCCCc1ccc(S(=O)(=O)Nc2ccc(Nc3ccnc(N4CCNCC4)n3)cc2)cc1.Cl | –
6 | inactive | inactive | 1.35 | – | O=S(=O)(Nc1ccc(Nc2ccnc(N3CCNCC3)n2)cc1)c1ccc(Br)cc1 | –
7 | inactive | inactive | > 20 | – | CCc1ccc(S(=O)(=O)Nc2ccc(Nc3ccnc(N4CCNCC4)n3)cc2)cc1 | –
8 | inactive | inactive | > 20 | – | Cc1ccc(S(=O)(=O)Nc2ccc(Nc3ccnc(N4CCNCC4)n3)cc2)cc1 | –
9 | inactive | inactive | > 20 | – | O=S(=O)(Nc1ccc(Nc2ccnc(N3CCNCC3)n2)cc1)c1ccc(Oc2ccccc2)cc1 | –
10 | 0.121 s⁻¹ | 1.04 10^4/Ms | 7.5 | 11.6 µM | CCCCc1ccc(S(=O)(=O)Nc2ccc(Nc3ccnc(N4CCNCC4)n3)cc2)cc1.Cl | –
11 | inactive | inactive | > 20 | – | O=S(=O)(Nc1ccc(Nc2ccnc(N3CCNCC3)n2)cc1)c1ccc(F)cc1 | –
12 | 0.112 s⁻¹ | 2.03 10^4/Ms | 6.34 | 5.52 µM | Cc1c(C)c(S(=O)(=O)Nc2ccc(Nc3ccnc(N4CCNCC4)n3)cc2)c(C)c2c1OC(C)(C)C2.Cl | Activity [5]: Active; inhibition [6]: Active; inhibition [7]: Dose-dependent effect; Activity [8]: Active; inhibition [9]: Active; Activity [10]: Active; inhibition [11]: Dose-dependent effect; inhibition [12]: Dose-dependent effect; inhibition [13]: Active; Activity [14]: Non-Toxic; inhibition [15]: inactive; inhibition [16]: Dose-dependent effect; Activity [17]: Dose-dependent effect
13 | inactive | inactive | 11.1 | – | O=S(=O)(Nc1ccc(Nc2ccnc(N3CCNCC3)n2)cc1)c1ccc(Cl)cc1 | –
14 | inactive | inactive | > 20 | – | O=S(=O)(Nc1ccc(Nc2ccnc(N3CCNCC3)n2)cc1)c1ccc(OC(F)(F)F)cc1 | –
15 | 0.112 s⁻¹ | 6.1 10^3(1/Ms) | 13.7 | 18.4 µM | Cl.O=S(=O)(Nc1ccc(Nc2ccnc(N3CCNCC3)n2)cc1)c1ccc(-c2ccccc2)cc1 | –
16 | – | – | – | – | Cc1cc(C)c(S(=O)(=O)N(CC(=O)O)c2ccc(Nc3ccnc(N4CCNCC4)n3)cc2)c(C)c1 | Activity [18]: Non-Toxic; Activity [19]: Active; inhibition [20]: Active
17 | 0.182 s⁻¹ | 3.55 10^4/Ms | 16.4 | 5.13 µM | CCOC(=O)c1ccc(S(=O)(=O)Nc2ccc(Nc3ccnc(N4CCNCC4)n3)cc2)cc1.Cl | –
18 | inactive | inactive | > 20 | – | N#Cc1ccc(S(=O)(=O)Nc2ccc(Nc3ccnc(N4CCNCC4)n3)cc2)cc1 | –
19 | inactive | inactive | 7.05 | – | O=S(=O)(Nc1ccc(Nc2ccnc(N3CCNCC3)n2)cc1)c1ccc(OCc2ccccc2)cc1 | –
20 | – | – | > 50 | >= 20 uM | COc1cc(S(=O)(=O)Nc2ccc(Nc3ccnc(N4CCNCC4)n3)cc2)c(C)cc1C.Cl | inhibition [21]: 56%
21 | 0.0366 s⁻¹ | 3.17 10^3(1/Ms) | 19.3 | 11.5 µM | CCCc1ccc(S(=O)(=O)Nc2ccc(Nc3ccnc(N4CCNCC4)n3)cc2)cc1.Cl | –
22 | – | – | > 20 | > 100 µM | CC(C)c1ccc(S(=O)(=O)Nc2ccc(Nc3ccnc(N4CCNCC4)n3)cc2)cc1.Cl | –
23 | 0.0321 s⁻¹ | 3.02 10^3(1/Ms) | 5.82 | 10.6 µM | Cl.O=S(=O)(Nc1ccc(Nc2ccnc(N3CCNCC3)n2)cc1)c1ccc2c(c1)CCO2 | –
